Fewer inactive variants are shown than the library holds.
B1: tRNA (parent)
chain: GUUCCGUUGGCGUAAUGGUAACGCGUCUCCCUCCUAAGGAGAAGACUGCGGGUUCGAGUCCCGUACGGAACG

Variants of: B1
Experiment: yeast fitness relative to wild type (ratio to wild type); higher = fitter; tRNA-Arg(CCU), competitive growth, 37 C, YPD
Procedure, shortened: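 Variants of the tRNA-Arg(CCU) gene, chemically synthesised with a 3% per-site mutation rate at 69 sites, were placed at the native genomic locus in Saccharomyces cerevisiae. The pooled strains were competed in YPD at 37°C for 24 hours in six parallel replicates. Gene amplicons from the start population and from each end population were read by 100-nucleotide paired-end sequencing. Darwinian fitness relative to wild type came from changes in genotype frequencies; genotypes needed ≥ 100 starting reads, and estimates < 0.5 were set to 0.5.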
In the case of GUUCCCUUGGCGUAAUGGUGACGCGUCUCCCUCCUAAGGAGAAGACUGCGGGUUCGAGUCACGUACGGAACG, the yeast fitness is reported as no more than 0.5. With GUUCCCUUGGCGUAAUGGUAACGCGUCUCCCUCCUAAGGGGGAGACUGCGGGUUCGCGUCCCGUAUGGAACG the yeast fitness was no more than 0.5. GUUCCAUUGGCGUAAUGGUAACGCGGCUCUCUCCUAAGGAGAAGACUGCGGAUUCGAGUCCCGUACGGAACG gave a yeast fitness of no more than 0.5. Variant GUUCCAUUGGCGUAAUGGUAACGCGUCUCCCACCUAUGGAGACGACUCCGGGUUCGAGUCCCGUACGGAACG has a yeast fitness of no more than 0.5. Variant GUUCCCUUGGCGUAAUGGUCACGCGUCUCCCUCCCAAGGGGUAGACUGCGGGUUCGAAUCCCAUACAGAACG has a yeast fitness of no more than 0.5. In the case of GUUCCAUUGGCGUAAUGGUAACGCGUCCCCCUCCUAAGGAGAAGACUGCGGGUUCGAGUCUCGUACGGAACG, the yeast fitness is reported as 0.628. Variant GUUCCCUUGGCGUAAUGGUAACGCGUCUCCCUCCUAAGGAGUAGACUGUGGGUUCGAGUCCCGUACGGAACG has a yeast fitness of 0.595. Variant GUUCCCUUGGCGUAAUGGUCACGCGUCUCCCUCCUAAGGAGAAGACUGCGGGUUCGAGUCCCGUACGGAACG has a yeast fitness of 0.773. GUUCCCUUGGCGUAAUGGUGACGCGUCUCCCUCCUAAGGAGAAGACUGCGGGUUCGAGUCCCGUACGGAACG gave a yeast fitness of 0.773. With GUUCCAUUGGCGUAAUGGUAACGCGCCUCCCUCCUAAGGAGAACACUGCGGGUUCGAGUCCCGUACGGAACG the yeast fitness was no more than 0.5. GUUCCCUUGGCGUACUGGUAACGCGUCUCCCUCCUAAGGAGAAGACUGCGGCUUCGAGUCCCGUACGGAACG gave a yeast fitness of no more than 0.5. Variant GUUCCAUUGGCGUAAUGGUAACGCGUCUCCCUCCUAAGGAGAAGACAGCGGGUUCGUGUCCCGUACGGAACG has a yeast fitness of no more than 0.5. GUUCCCUUGGCGUAAUGGUAACGCGUCUCCCUCCUCAGGAGAAGACUGCGGGUUCGAGUCCCGUCCAGAACG gave a yeast fitness of no more than 0.5. For GUUCCCUUGGCGUAAUGGUAACGCGUCUCCCUCCUAGGGAGAAGACUGCGGGUUCGAGUCCCGUACGGACCG, the yeast fitness was no more than 0.5. In the case of GUUCCCUUGGCGUAAUGGUAUCGCGUCUCCCUCCUCAGGAGAAGACUGCGGGUUCGGGUCCCGUACGGAACG, the yeast fitness is reported as no more than 0.5. GUUCCCUUGGCGUUAUGGUAACGCGUCUCCCUCCUAAGGAGAAGACUGCGGGUUCGAGUCCCGUACGGACCG gave a yeast fitness of 0.591. In the case of GUUCCCUUGGCGUAAUGGUAACGCGUCUCCCUCCUAAGGAGCAGACUGUGGGUUCGAGUCCCGUACGGAACG, the yeast fitness is reported as no more than 0.5. GUUCCCUUGGCGUCAUGGUAACGCGUCUUCCUCGUAAGGAGAAGAUUGCGGGUUCGAGUCCCGUAAGCAACG showed a yeast fitness of no more than 0.5. Variant GUUCCCUUGGCGUAAUGGUAACGCGUCUCCCUCCUAUGGAGAAGACUGCGGGUUCGCGUCCCGUACGGUCCG has a yeast fitness of no more than 0.5. GUUCCCUUGGCGUAAUGGUAACGCGUCUCCCUCCUAAGGAGUAGACUGCGGGUUCGAGUCACGAACGGUACG showed a yeast fitness of no more than 0.5. With GUUCCCUUGGCGUAAUGGUAACGCGUCUCCCUCCUAAGGAGCAGACUGCGGGUUCGAGUCCCGUACGGAACG the yeast fitness was 0.808. With GUUCCCUUGGCGUAAUGGUAACGCGUCUCCCUCCUAAGGAGAAGACUGCGGGUUCGAGUCCCGUACGGAACG the yeast fitness was 1. With GUUCCAUUGGCGUAAUGGUAACGCGUCUCCCUCCGAAGGAGACGACUGCGAGUUCGAGUCCCGUACGGAACG the yeast fitness was no more than 0.5. GUUCCCUUGGCGUAAUGGUAACGCGUCUCCCUCCUAAGGAGACGACUGCAGGUUCGAGUCCCGUACGGAUCG showed a yeast fitness of 0.519. In the case of GUUCCCUUGGCGUACUGGUAACGCGUCUCCCUCCUAAGGAGAAGAAUGCGGGUUCGAGUCCCGUACGGAACG, the yeast fitness is reported as 0.504. For GUUCCAUUGGCGUAAUGGUAACGCGUCUCCCUCCUAAGGAGAAGACUGCGGGUCCGAGUGCCGUACGGAACG, the yeast fitness was no more than 0.5. Variant GUUCCAUUGGCGUAAUGGUAACGCGACUCGCUCCUAAGGAGAAGACUGCGGGUUCGAGCCCCGUACGGAACG has a yeast fitness of no more than 0.5. Work on GUUCCCUUGGCGUGAUGGUAACGCGUCUCCCUCCUAAGGAGAAGACUGGAGGUUCGAGUCCCGUACGGAACG yielded a yeast fitness of no more than 0.5. Variant GUUCCAUUGGCGUAAUGGUAACGCGUCACACUCCUAAGGAGAAGACUGCGGGUUCGAGUCCCGUACGGAACG has a yeast fitness of no more than 0.5. For GUUCCAUUGGCGUAAUGGUAACGCGUCCCCCUCCUAAGGAGAAGGCUGCGGGUUCGAGUCCCGUACGGAACG, the yeast fitness was 0.781. GUUCCCUUGGCGUAAUGGUAACGCGUCUCCCUCCUAAGGAGACGACUGCGGGUUCGAGUCCCGUACGGAACG showed a yeast fitness of 0.739. With GUUCCCUUGGCGUAAUGGUAACGCGUCUCCCUCCUAAGGAGAUGACUGCGGGUUCGAGUCCCGUACGGAACG the yeast fitness was 0.831. For GUUCCAUUGGCGUAAUGGUAACGCGUCGCCCUCCUAAGGAGAAGACUGCGGGUUCGAGUGCCGUACGGAACG, the yeast fitness was no more than 0.5. In the case of GUUCCCUUGGCGUGAUGGUCACGCGUCUCCCUCCUAAGGAGAAGACUGCGGGUUCGAGUCCCGUACGGAACG, the yeast fitness is reported as 0.501. In the case of GUUCCCUUGGCGUAAUGGUAACGCGUCUCCCUCCUACGGAGAAGACUGCGAGCUCGAGUCCAGUACGGACCG, the yeast fitness is reported as no more than 0.5. GUUCCCUUGGCGUAAUGGUCACGCGUCUCCCUCCUAAGGGGUAGACUGCGGGUUCGAGUGCCGUACGGAACG gave a yeast fitness of no more than 0.5. Work on GUUCCAUUGGCGUAAUGGUAACGCGCCUACCUCCUAAGGAGAAGACUGCGGGUUCGAGUCCCGUACGGAACG yielded a yeast fitness of no more than 0.5.

Reference: the RNAGym collection of RNA variant scans (doi:10.1126/science.aae0568)
